Assay results pooled from the literature.
Each line is one published result; the experiments were not run side by side. ≈ marks a conversion by molar mass, not a printed value.

| Structure (SMILES) | tested on | assay | test system | setting | quantity | result |
| --- | --- | --- | --- | --- | --- | --- |
| Cc1ncc([N+](=O)[O-])n1CCO | Fusobacterium nucleatum | microbial growth | – | – | MIC50 | ≤ 0.06 µg/mL |
| CCN(CCO)CCCC(C)Nc1ccnc2cc(Cl)ccc12 (centres unmarked) | Severe acute respiratory syndrome coronavirus 2 | viral replication, inhibitor | A549-ACE2 | – | IC50 | 871 nM |
| CCC(CC)COC(=O)[C@H](C)N[P@](=O)(OC[C@H]1O[C@@](C#N)(c2ccc3c(N)ncnn23)[C@H](O)[C@@H]1O)Oc1ccccc1 | Severe acute respiratory syndrome coronavirus 2 | viral replication | Vero | 0.1 µM | inhibition | 64.7% |
| CN(C)CCCC1(c2ccc(F)cc2)OCc2cc(C#N)ccc21 (centres unmarked) | Severe acute respiratory syndrome coronavirus 2 | viral replication, inhibitor | A549-ACE2 | – | IC50 | 3310 nM |
| O=C(O[C@@H]1Cc2c(O)cc(O)cc2O[C@@H]1c1cc(O)c(O)c(O)c1)c1cc(O)c(O)c(O)c1 | Severe acute respiratory syndrome coronavirus 2 | cytopathic effect | Vero C1008 | 3.125 µM | inhibition | 0% |
| CN(CCc1ccc(Cl)c(Cl)c1)CCN1CCCC1 | Severe acute respiratory syndrome coronavirus 2 | viral replication | Vero C1008 | – | IC50 | 5250 nM |
| COc1ccc(C[C@@H]2c3cc(Oc4cc(C[C@@H]5c6cc(O)c(OC)cc6CCN5C)ccc4O)c(OC)cc3CCN2C)cc1 | Severe acute respiratory syndrome coronavirus 2 | cytopathic effect | Vero C1008 | 0.7812 µM | inhibition | 0% |
| Cn1c(C(=O)Nc2ccc3c(c2)OCCO3)cc2c(=O)n3ccccc3nc21 | Severe acute respiratory syndrome coronavirus 2 | viral replication | Vero | 1 nM | inhibition | 5.41% |
| C[C@H]1COCCN1c1nc(NCc2cccnc2C(F)(F)F)c2cccnc2n1 | Clostridioides difficile | microbial growth, broth dilution | R20291 | – | MIC | 64 µg/mL (≈ 158 µM) |
| Cc1ccc(NC(=O)c2cc3c(=O)n4cccc(C)c4nc3n2C)cc1Cl | Severe acute respiratory syndrome coronavirus 2 | viral replication | Vero | 10 µM | inhibition | 94.8% |
| Fc1ccc([C@@H]2CCNC[C@H]2COc2ccc3c(c2)OCO3)cc1 | Severe acute respiratory syndrome coronavirus 2 | viral replication, inhibitor | A549-ACE2 | – | IC50 | 2510 nM |
| C=C[C@@](C)(/C=C/c1ccc(O)cc1)CCC=C(C)C | Severe acute respiratory syndrome coronavirus 2 | cytopathic effect, inhibitor | Vero C1008 | 12.5 µM | inhibition | 0% |
| CC(=O)c1cccc(NC(=O)c2cc3c(=O)n4ccccc4nc3n2C)c1 | Severe acute respiratory syndrome coronavirus 2 | viral replication | Vero | 1 µM | inhibition | 93.7% |
| C=CCNC1=C2C[C@@H](C)C[C@H](OC)[C@H](O)[C@@H](C)/C=C(\C)[C@H](OC(N)=O)[C@@H](OC)/C=C\C=C(/C)C(=O)NC(=C(C)C1=O)C2=O | ARPE-19 | cell growth or viability, MTT | – | – | IC50 | > 20000 nM |
| OCCN1CCN(CCCN2c3ccccc3C=Cc3ccccc32)CC1 | Severe acute respiratory syndrome coronavirus 2 | viral replication, inhibitor | A549-ACE2 | – | IC50 | 2510 nM |
| O=C(/C=C/c1ccc(O)c(O)c1/C=C/c1ccc(O)c(O)c1)O[C@H](Cc1ccc(O)c(O)c1)C(=O)O | Severe acute respiratory syndrome coronavirus 2 | cytopathic effect, inhibitor | Vero C1008 | 100 µM | inhibition | 58.3% |
| Nc1ccn([C@@H]2CS[C@H](CO)O2)c(=O)n1 | Hepatitis B virus | viral replication, qPCR | HepG2.2.15 | 14 days | IC50 | 50 nM |
| CCc1ccc(NC(=O)c2cc3c(=O)n4ccccc4nc3n2C)cc1 | Severe acute respiratory syndrome coronavirus 2 | viral replication | Vero | 10 µM | inhibition | 95% |
| CC(C)(C)[C@]1(O)CCN2C[C@H]3c4ccccc4CCc4cccc(c43)[C@@H]2C1 | Severe acute respiratory syndrome coronavirus 2 | viral replication, inhibitor | A549-ACE2 | – | IC50 | 9120 nM |
| [O-][N+]1=C(c2ccc(Cl)cc2)C2=NCCN2c2ccccc21 | Clostridioides difficile | microbial growth | – | – | MIC90 | 0.25 µg/mL (≈ 0.84 µM) |
| CN(Cc1cc(Br)cc(Br)c1N)C1CCCCC1 | Severe acute respiratory syndrome coronavirus 2 | viral replication, inhibitor | A549-ACE2 | – | IC50 | 1320 nM |
| O=[N+]([O-])c1ccc(C2=[N+]([O-])c3ccccc3N3CCN=C23)cc1 | Fusobacterium nucleatum | microbial growth | – | – | MIC50 | ≤ 0.06 µg/mL |
| CCN(CC)CCO[C@H]1CC[C@@]2(C)C(=CC[C@@H]3[C@@H]2CC[C@]2(C)C(=O)CC[C@@H]32)C1 | Severe acute respiratory syndrome coronavirus 2 | viral replication, inhibitor | A549-ACE2 | – | IC50 | 132 nM |
| CC(C)=CCc1c(O)ccc(C(=O)/C=C/c2ccc(O)cc2)c1O | Severe acute respiratory syndrome coronavirus 2 | cytopathic effect | Vero C1008 | 12.5 µM | inhibition | 0% |
| Cc1cc(NC(=O)c2cc3c(=O)n4cccc(C)c4nc3n2C)ccc1Br | Severe acute respiratory syndrome coronavirus 2 | viral replication | Vero | 1 nM | inhibition | 5.51% |
| CC(C)OC(=O)[C@H](C)N[P@](=O)(CO[C@H](C)Cn1cnc2c(N)ncnc21)Oc1ccccc1 | Hepatitis B virus | viral replication | HepG2.2.15 | 14 days | IC50 | 50 nM |
